Test results taken from ChEMBL document CHEMBL2321866 (J Med Chem, 2013).
The source made the active and inactive calls. The calls are words filed in the database; no cut-off is given here.

Tests used:
Cannabinoid receptor 2 [1] = molecular target: T1, Cannabinoid receptor 2 (Homo sapiens, UniProt P34972); assay: Displacement of [3H]CP-55,940 from CB2 receptor (unknown origin) after 1 hr by scintillation counting analysis
Homo sapiens = organism: Homo sapiens; assay: Selectivity index, ratio of Ki for CB1 receptor (unknown origin) to Ki for CB2 receptor (unknown origin)
Cannabinoid receptor 1 = Cannabinoid receptor 1 (Homo sapiens, UniProt P21554)
Cannabinoid receptor 1, sequence (P21554 whole entry): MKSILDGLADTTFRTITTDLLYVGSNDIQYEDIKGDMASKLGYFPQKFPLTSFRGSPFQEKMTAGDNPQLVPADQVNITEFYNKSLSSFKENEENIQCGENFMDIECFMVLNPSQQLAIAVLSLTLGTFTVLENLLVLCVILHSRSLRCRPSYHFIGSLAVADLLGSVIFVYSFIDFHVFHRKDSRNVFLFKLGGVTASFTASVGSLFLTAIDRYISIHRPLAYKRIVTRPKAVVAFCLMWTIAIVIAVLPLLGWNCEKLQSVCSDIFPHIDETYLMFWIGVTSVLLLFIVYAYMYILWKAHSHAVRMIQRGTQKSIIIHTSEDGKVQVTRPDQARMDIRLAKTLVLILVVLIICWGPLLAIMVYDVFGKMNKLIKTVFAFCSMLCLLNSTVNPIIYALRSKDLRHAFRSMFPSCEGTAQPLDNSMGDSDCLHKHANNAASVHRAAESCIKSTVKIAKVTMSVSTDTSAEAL

Cannabinoid receptor 2 [2] = molecular target: T1, Cannabinoid receptor 2; assay: Inverse agonist activity at human CB2 receptor expressed in CHO cells assessed as increase in forskolin-induced cAMP production after 45 mins in presence of phosphodiesterase inhibitor RO20-1724; format: functional, cell-based
RAW264.7 [3] = assay: Cytotoxicity against mouse RAW264.7 cells assessed as cell viability at 5 to 10 uM after 3 days by MTT assay; format: cell-based; settings: raw264.7, 72 h
How it was run: (§1)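 Survival measured by MTT and expressed as percent of vehicle control. Mean ± S.E.M. of experiments run in triplicate.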

RAW264.7 [4] = assay: Cytotoxicity against mouse RAW264.7 cells assessed as cell viability at […] after 3 days by MTT assay; format: cell-based; settings: raw264.7, 72 h
RAW264.7 [5] = assay: Inhibition of RANKL-induced osteoclastogenesis in mouse RAW264.7 cells after 5 days by TRAP assay; format: functional, cell-based
How it was run: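 RAW 264.7 cells, 3×10^3 per well, grown 24 h in αMEM/10% FBS, then switched to medium with RANKL (15 ng/mL) plus compound (0.1–10 µM). After 5 days cells fixed and TRAP-stained; TRAP+ cells with more than three nuclei scored as osteoclasts. Mean of three experiments in triplicate.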

RAW264.7 [6] = assay: Cytotoxicity against mouse RAW264.7 cells assessed as cell viability at 2.5 uM after 3 days by MTT assay relative to vehicle-treated control; format: cell-based; settings: raw264.7, 72 h; how it was run: as §1
RAW264.7 [7] = assay: Cytotoxicity against mouse RAW264.7 cells assessed as cell viability at 5 uM after 3 days by MTT assay; format: cell-based; settings: raw264.7, 72 h; how it was run: as §1
RAW264.7 [8] = assay: Inhibition of RANKL-induced osteoclastogenesis in mouse RAW264.7 cells at 10 uM after 5 days by TRAP assay relative to control; format: functional; settings: RAW264.7, 120 h
How it was run: (§2)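 RAW 264.7 murine monocytic cells were seeded at 3 × 10^3 per well and cultured 24 h in αMEM with 10% FBS. Medium was then replaced with the same medium containing RANKL (15 ng/mL) plus test compound. […] Mean of three experiments, each in triplicate.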

RAW264.7 [9] = assay: Inhibition of RANKL-induced osteoclastogenesis in mouse RAW264.7 cells at 1 uM after 5 days by TRAP assay relative to control; format: functional; how it was run: as §2
RAW264.7 [10] = assay: Inhibition of RANKL-induced osteoclastogenesis in mouse RAW264.7 cells at 0.1 uM after 5 days by TRAP assay relative to control; format: functional; settings: RAW264.7, 120 h; how it was run: as §2

T1 sequence (P34972 whole entry): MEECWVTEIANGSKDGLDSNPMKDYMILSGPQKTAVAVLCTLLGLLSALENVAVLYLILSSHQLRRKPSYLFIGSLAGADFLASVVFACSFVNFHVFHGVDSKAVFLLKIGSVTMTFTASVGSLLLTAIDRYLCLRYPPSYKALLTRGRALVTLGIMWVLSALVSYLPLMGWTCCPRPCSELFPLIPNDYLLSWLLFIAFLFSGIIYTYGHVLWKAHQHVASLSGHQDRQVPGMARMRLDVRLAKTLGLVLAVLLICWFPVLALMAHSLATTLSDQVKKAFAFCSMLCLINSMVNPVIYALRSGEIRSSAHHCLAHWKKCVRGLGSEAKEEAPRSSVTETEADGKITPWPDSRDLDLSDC

SMILES	Ki (Cannabinoid receptor 2 [1]; read-out: Ki)	Ratio Ki (Homo sapiens)	also measured
CCN(CC)c1ccc(CN([C@]23C[C@H]4C[C@H](C[C@H](C4)C2)C3)S(=O)(=O)c2ccc(C(C)C)cc2)cc1	0.457 µM		
CCN(CC)c1ccc(CN(c2ccc(Cl)cc2)S(=O)(=O)c2ccc(C(C)C)cc2)cc1	0.222 µM		
CCN(CC)c1ccc(CN([C@]23C[C@H]4C[C@H](C[C@H](C4)C2)C3)S(=O)(=O)c2ccc(OC)cc2)cc1	0.137 µM		
CCN(CC)c1ccc(CN([C@]23C[C@H]4C[C@H](C[C@H](C4)C2)C3)S(=O)(=O)c2ccccc2)cc1	0.084 µM	130	Ki (Cannabinoid receptor 1): 11 µM
CCN(CC)c1ccc(CN(C(=O)Cc2ccc(Cl)cc2)c2ccc(Cl)cc2)cc1	0.136 µM	147	
CCCCCCCN(Cc1ccc(N(CC)CC)cc1)S(=O)(=O)CCCC			Ki (Cannabinoid receptor 2 [1]; read-out: pKi (converted)): 0.697 µM
CCN(CC)c1ccc(CN(c2ccc(C)cc2)S(=O)(=O)c2ccc(C)cc2)cc1	0.0054 µM		
CCN(CC)c1ccc(CN(c2ccc(C)cc2)S(=O)(=O)c2cccc(C)c2)cc1	0.0058 µM	37	
CCCCCCCC(=O)N(Cc1ccc(N(CC)CC)cc1)[C@]12C[C@H]3C[C@H](C[C@H](C3)C1)C2	0.638 µM		
CCCCCCCN(Cc1ccc(N(CC)CC)cc1)C(=O)Cc1ccc(Cl)cc1	0.696 µM		
CCN(CC)c1ccc(CN[C@]23C[C@H]4C[C@H](C[C@H](C4)C2)C3)cc1	20 µM		
CCN(CC)c1ccc(CN(c2ccc(C)cc2)S(=O)(=O)c2ccc(F)cc2)cc1	0.0056 µM	153	
CCN(CC)c1ccc(CN(C(=O)Cc2ccccc2)c2ccc(C)cc2)cc1	0.072 µM	> 277	Ki (Cannabinoid receptor 1): > 20 µM
CCCCCCCN(Cc1ccc(N(CC)CC)cc1)S(=O)(=O)c1cccc(C)c1	2.3 µM		
CCN(CC)c1ccc(CN(c2ccc(C)cc2)S(=O)(=O)c2ccccc2)cc1	0.0034 µM	151	EC50 (Cannabinoid receptor 2 [2]): 0.609 µM
CCN(CC)c1ccc(CN(C(=O)C2CCCCC2)c2ccc(C)cc2)cc1	0.222 µM	0.9	
CCN(CC)c1ccc(CN(C(=O)Cc2ccc(Cl)cc2)[C@]23C[C@H]4C[C@H](C[C@H](C4)C2)C3)cc1			Ki (Cannabinoid receptor 1): > 20 µM
CCN(CC)c1ccc(CN([C@]23C[C@H]4C[C@H](C[C@H](C4)C2)C3)S(=O)(=O)c2ccc(Cl)cc2)cc1	0.173 µM	11	Ki (Cannabinoid receptor 1): 2.03 µM
CCN(CC)c1ccc(CN(C(=O)Cc2ccc(Cl)cc2)c2ccc(C)cc2)cc1	0.107 µM	29	
CCCCCCCN(Cc1ccc(N(CC)CC)cc1)S(=O)(=O)c1ccc(OC)cc1	5.19 µM		
CCCCCCCN(Cc1ccc(N(CC)CC)cc1)C(=O)c1ccc(N(C)C)cc1	1.28 µM		
CCN(CC)c1ccc(CN(C(=O)C2CCCCC2)c2ccc(Cl)cc2)cc1	0.164 µM	121	Ki (Cannabinoid receptor 1): > 20 µM
CCCCCCCN(Cc1ccc(N(CC)CC)cc1)S(=O)(=O)Cc1ccccc1	0.273 µM		

SMILES	Ki (Cannabinoid receptor 2 [1]; read-out: Ki)	Ratio Ki (Homo sapiens)	also measured
CCN(CC)c1ccc(CN(c2ccc(Cl)cc2)S(=O)(=O)c2ccc(F)cc2)cc1	0.073 µM	15	
CCCCCCCN(Cc1ccc(N(CC)CC)cc1)C(=O)C1CCCCC1	0.212 µM		
CCN(CC)c1ccc(CN(C(=O)C2CCCCC2)[C@]23C[C@H]4C[C@H](C[C@H](C4)C2)C3)cc1	0.035 µM	> 571	Ki (Cannabinoid receptor 1): > 20 µM
CCN(CC)c1ccc(CN(c2ccc(C)cc2)S(=O)(=O)c2ccc(C(C)C)cc2)cc1	0.0043 µM	782	
Cc1ccc(S(=O)(=O)N(CCc2ccc(Cl)cc2)S(=O)(=O)c2ccc(C)cc2)cc1	0.192 µM	26	
CCN(CC)c1ccc(CNc2ccc(Cl)cc2)cc1	6.74 µM		
CCCCCCCC(=O)N(CCCCCCC)Cc1ccc(N(CC)CC)cc1	> 20 µM		
CCCCCCCN(Cc1ccc(N(CC)CC)cc1)S(=O)(=O)c1ccc(Cl)cc1	6.74 µM		
CCN(CC)c1ccc(CN(c2ccc(Cl)cc2)S(=O)(=O)c2ccc(OC)cc2)cc1	0.014 µM	> 1430	Activity (RAW264.7 [3]): Toxic; Activity (RAW264.7 [4]): Non-toxic; inhibition (RAW264.7 [5]): Dose-dependent effect; Activity (RAW264.7 [6]): Non-toxic; Activity (RAW264.7 [7]): Toxic; EC50 (Cannabinoid receptor 2 [2]): 0.0164 µM; inhibition at 10 µM (RAW264.7 [8]): > 95%; Ki (Cannabinoid receptor 1): > 20 µM; inhibition (RAW264.7 [9]): Active
CCCCCCCN(Cc1ccc(N(CC)CC)cc1)C(=O)Cc1ccccc1	1.31 µM		
CCCCCCCN(Cc1ccc(N(CC)CC)cc1)S(=O)(=O)c1ccc(OC(C)C)cc1	> 20 µM		
CCN(CC)c1ccc(CN(c2ccc(C)cc2)S(=O)(=O)c2ccc(OC)cc2)cc1	0.0005 µM	2590	Activity (RAW264.7 [3]): Toxic; inhibition (RAW264.7 [5]): Dose-dependent effect; Activity (RAW264.7 [6]): Non-toxic; Activity (RAW264.7 [7]): Toxic; EC50 (Cannabinoid receptor 2 [2]): 0.0427 µM; inhibition at 10 µM (RAW264.7 [8]): 100%; inhibition at 1 µM (RAW264.7 [9]; RAW264.7, 120 h): 97%; inhibition at 0.1 µM (RAW264.7 [10]): 46%
CCN(CC)c1ccc(CN([C@]23C[C@H]4C[C@H](C[C@H](C4)C2)C3)S(=O)(=O)c2ccc(F)cc2)cc1	0.025 µM		EC50 (Cannabinoid receptor 2 [2]): 0.268 µM; Ki (Cannabinoid receptor 1): 4.27 µM
CCN(CC)c1ccc(CN(c2ccc(Cl)cc2)S(=O)(=O)c2cccc(C)c2)cc1	0.0028 µM		
CCN(CC)c1ccc(CN(C(=O)Cc2ccccc2)[C@]23C[C@H]4C[C@H](C[C@H](C4)C2)C3)cc1	0.038 µM	> 333	Ki (Cannabinoid receptor 1): > 20 µM
CCN(CC)c1ccc(CN([C@]23C[C@H]4C[C@H](C[C@H](C4)C2)C3)S(=O)(=O)c2ccc(C)cc2)cc1			Ki (Cannabinoid receptor 1): > 20 µM
CCN(CC)c1ccc(CN(c2ccc(Cl)cc2)S(=O)(=O)c2ccc(C)cc2)cc1	0.037 µM	3.7	
CCN(CC)c1ccc(CN(c2ccc(C)cc2)S(=O)(=O)c2ccc(Cl)cc2)cc1	0.003 µM		
CCCCCCCN(Cc1ccc(N(CC)CC)cc1)S(=O)(=O)c1ccc(C(C)C)cc1	13 µM		
CCN(CC)c1ccc(CN(c2ccc(Cl)cc2)S(=O)(=O)c2ccc(Cl)cc2)cc1	0.036 µM	183	
CCN(CC)c1ccc(CN([C@]23C[C@H]4C[C@H](C[C@H](C4)C2)C3)S(=O)(=O)c2cccc(C)c2)cc1	0.019 µM		Activity (RAW264.7 [4]): Non-toxic; inhibition (RAW264.7 [5]): Dose-dependent effect; inhibition at 10 µM (RAW264.7 [8]): > 95%; Ki (Cannabinoid receptor 1): 8.22 µM
CCCCCCCN(Cc1ccc(N(CC)CC)cc1)S(=O)(=O)c1ccc(F)cc1	1.1 µM		
